# Published values collected from several papers.
# Compare with care: the assays were run in different laboratories.
# Target: Receptor tyrosine-protein kinase erbB-2 (ERBB2, Homo sapiens, UniProt P04626)
SMILES,assay,conditions,endpoint,result
C[C@H](C(=O)N[C@H]1COc2ccccc2[C@@H]1S(C)(=O)=O)c1ccc(F)cc1,"enzyme activity, inhibitor",10 µM,inhibition,0%
Nc1ncc(-c2nc(N3CCOCC3)nc(N3CCOCC3)n2)c(C(F)F)n1,"binding, competition with immobilised ligand",10 µM,remaining binding,65%
COc1ncccc1-c1cnn2ccc(N3CCN(C(=O)OC(C)C)CC3)nc12,"binding, competition with immobilised ligand",1 µM,remaining binding,92%
C#Cc1n[nH]c2c(-c3cn([C@@H](C)c4ccccn4)c(=O)[nH]c3=O)cc(F)cc12,"enzyme activity, inhibitor",0.1 µM,inhibition,-0.7%
N#CC1(c2ccccn2)CCN(Cc2cc(C(=O)O)c(=O)n3ccccc23)CC1,"cell-free assay, competition with immobilised ligand",1 µM,remaining binding,96%
Cn1cc(-c2cc(F)cc(N3CCn4c(cc5c4CCCC5)C3=O)c2CO)cc(Nc2ccc(N3CCN(C4COC4)CC3)cn2)c1=O,"enzyme activity, inhibitor",0.1 µM,inhibition,7%
CC(C)(C)c1cc(C=C(C#N)C#N)cc(Br)c1O,"enzyme activity, inhibitor",0.5 µM,remaining activity,95.7%
Cn1cc(-c2cccc(N3CCc4c(sc5c4CC(C)(C)C5)C3=O)c2CO)cc(Nc2ccncn2)c1=O,"enzyme activity, inhibitor",1 µM,inhibition,54%
Cn1cncc1[C@@](O)(COc1ccc(C#N)cc1-c1ccc(OC(F)(F)F)cc1)c1ccc(C#N)cc1,"cell-free assay, competition with immobilised ligand",1 µM,remaining binding,94%
O=c1[nH]c2ccccc2n1C1CCN(Cc2ccc(-c3[nH]c4cc5ncnc5cc4nc3-c3ccccc3)cc2)CC1,cell-free assay,0.5 µM,remaining signal,88.9%
Cc1nn(C)cc1-c1nc2c(N3CCN(Cc4ccc(Cl)cc4)CC3)c(Cl)cnc2[nH]1,"binding, competition with immobilised ligand",1 µM,remaining binding,70%
C#Cc1n[nH]c2c(-c3cn([C@@H](C)c4ccccc4)c(=O)[nH]c3=O)cc(F)cc12,"enzyme activity, inhibitor",0.1 µM,inhibition,-8.5%
COc1cc(Nc2ncc(F)c(Nc3ccc4c(n3)NC(=O)C(C)(C)O4)n2)cc(OC)c1OC,"binding, competition with immobilised ligand",10 µM,inhibition,70%
c1ccc(C(NCCNC(c2ccccc2)c2ccccc2)c2ccccc2)cc1,"enzyme activity, inhibitor",10 µM,inhibition,-7%
